Assay results as given in ChEMBL document CHEMBL4765405, “Design, synthesis and biological activities of novel pleuromutilin derivatives with a substituted triazole moiety as potent antibacterial agents” (Eur J Med Chem, 2020).
Converted amounts (≈) assume the structure as drawn. The source made the active and inactive calls. The rule behind the calls is not given here.

Assays:
[1] = test system: Staphylococcus aureus; experiment: Antibacterial activity against methicillin-resistant Staphylococcus aureus ATCC 43300 after 24 hrs by CLSI based broth micro dilution method; type: functional
In short: (§1)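 Broth microdilution run per CLSI. MRSA ATCC 43300 served as the QC strain, with the CLSI QC range as reference. S. aureus AD3 and 144 are clinical isolates from Guangdong Province. Pleuromutilin and tiamulin were run as reference drugs.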

[2] = test system: Staphylococcus aureus; experiment: Antibacterial activity against Staphylococcus aureus ATCC 29213 after 24 hrs by CLSI based broth micro dilution method; type: functional; in short: as §1
[3] = test system: Staphylococcus aureus; experiment: Antibacterial activity against Staphylococcus aureus AD3 after 24 hrs by CLSI based broth micro dilution method; type: functional
In short: (§2)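 CLSI broth microdilution MIC against S. aureus ATCC 43300 (MRSA), ATCC 29213, clinical isolates AD3 and 144 (Guangdong Province), and E. coli ATCC 25922; ATCC 43300 served as QC strain, with the CLSI quality control range as reference.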

[4] = test system: Staphylococcus aureus; experiment: Antibacterial activity against Staphylococcus aureus 144 after 24 hrs by CLSI based broth micro dilution method; type: functional; in short: as §1
[5] = test system: Escherichia coli; experiment: Antibacterial activity against Escherichia coli ATCC 25922 after 24 hrs by CLSI based broth micro dilution method; type: functional; in short: as §2
[6] = test system: Staphylococcus aureus; experiment: Bactericidal activity against methicillin-resistant Staphylococcus aureus ATCC 43300 preincubated 16 to 20 hrs followed by subculturing and measured after over night; type: functional
In short: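 MBC determined by the CLSI broth microdilution method against MRSA ATCC 43300, with ATCC 43300 also serving as the QC strain. Pleuromutilin and tiamulin were reference drugs.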

[7] = test system: Staphylococcus aureus; experiment: Bactericidal activity against Staphylococcus aureus ATCC 29213 preincubated 16 to 20 hrs followed by subculturing and measured after over night; type: functional
In short: (§3)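 MBC by CLSI broth microdilution on the same strain panel: S. aureus ATCC 43300, ATCC 29213, clinical isolates AD3 and 144, E. coli ATCC 25922; ATCC 43300 served as QC strain.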

[8] = test system: Staphylococcus aureus; experiment: Bactericidal activity against Staphylococcus aureus AD3 preincubated 16 to 20 hrs followed by subculturing and measured after over night; type: functional; in short: as §3
[9] = test system: Staphylococcus aureus; experiment: Bactericidal activity against Staphylococcus aureus 144 preincubated 16 to 20 hrs followed by subculturing and measured after over night; type: functional; in short: as §3
[10] = test system: Escherichia coli; experiment: Bactericidal activity against Escherichia coli ATCC 25922 preincubated 16 to 20 hrs followed by subculturing and measured after over night; type: functional; in short: as §3
[11] = Ratio of MBC for bactericidal activity against methicillin-resistant Staphylococcus aureus ATCC 43300 to MIC for antibacterial activity against methicillin-resistant Staphylococcus aureus ATCC 4330; type: functional
[12] = test system: Staphylococcus aureus; experiment: Bactericidal activity against methicillin-resistant Staphylococcus aureus ATCC 43300 assessed as reduction in bacterial growth at > 8 time of MIC concentration preincubated up to 24 hrs followed by subculturing and measured after 20 hrs by time-kill assay; type: functional, organism-based; settings: time hrs <=44
[13] = test system: Staphylococcus aureus; experiment: Antibacterial activity against methicillin-resistant Staphylococcus aureus ATCC 43300 assessed as post antibacterial effect at 2 time of MIC concentration preincubated for 2 hrs followed by compound washout further incubated with fresh medium and measured for 6 hrs; type: functional
[14] = test system: Staphylococcus aureus; experiment: Antibacterial activity against methicillin-resistant Staphylococcus aureus ATCC 43300 assessed as post antibacterial effect at 4 time of MIC concentration preincubated for 2 hrs followed by compound washout further incubated with fresh medium and measured for 6 hrs; type: functional
[15] = test system: Staphylococcus aureus; experiment: Antibacterial activity against methicillin-resistant Staphylococcus aureus ATCC 43300 infected in ICR/Swiss mouse model of neutropenic thigh infection assessed as reduction in bacterial load at 20 mg/kg, iv and measured after 24 hrs; type: functional
In short: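 Mice made neutropenic by intraperitoneal cyclophosphamide; the negative control group received 0.9% saline intraperitoneally. Thigh muscle was inoculated with about 10^7 CFU/mL MRSA. Dose 20 mg/kg, with tiamulin as comparator and an untreated control. Read-out was thigh bacterial load (log10 CFU/g), n = 6/group.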

[16] = test system: Staphylococcus aureus; experiment: Antibacterial activity against methicillin-resistant Staphylococcus aureus ATCC 43300 infected in ICR/Swiss mouse systemic infection model assessed as survival rate at 30 mg/kg, ip after 7 days relative to control; type: functional; settings: ATCC 43300, ip, 168 h, time 7 day
In short: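 MRSA systemic infection model in mice. Dose 30 mg/kg with tiamulin as comparator and an untreated infected control. Survival was recorded after 7 days of administration.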

[17] = Inhibition of CYP450 (unknown origin); type: ADME, Homo sapiens
[18] = test system: Staphylococcus aureus; experiment: Bactericidal activity against methicillin-resistant Staphylococcus aureus ATCC 43300 assessed as reduction in bacterial growth at MIC concentration preincubated up to 24 hrs followed by subculturing and measured after 20 hrs by time-kill assay; type: functional, organism-based; settings: time hrs <=44
[19] = test system: Staphylococcus aureus; experiment: Bactericidal activity against methicillin-resistant Staphylococcus aureus ATCC 43300 assessed as reduction in bacterial growth at > 4 time of MIC concentration preincubated up to 24 hrs followed by subculturing and measured after 20 hrs by time-kill assay; type: functional; parameters: scale not given: the % may be the effect or the level left; settings: time hrs <=44
[20] = test system: RAW264.7; experiment: Cytotoxicity against mouse RAW264.7 cells assessed as reduction in cell viability at 8 ug/ml after 16 hrs by MTT assay; type: cell-based; settings: raw264.7, 16 h, dose 8 µg/ml
In short: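 RAW 264.7 macrophage viability read by MTT assay after exposure at 8 μg/mL.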

[21] = biological target: Cytochrome P450 3A4 (Homo sapiens, UniProt P08684); experiment: Inhibition of CYP3A4 in human liver microsomes using testosterone as substrate preincubated for 5 mins followed by NADPH addition and measured after 5 mins by LC-MS/MS analysis; type: ADME
Sequence of Cytochrome P450 3A4 (P08684 whole entry): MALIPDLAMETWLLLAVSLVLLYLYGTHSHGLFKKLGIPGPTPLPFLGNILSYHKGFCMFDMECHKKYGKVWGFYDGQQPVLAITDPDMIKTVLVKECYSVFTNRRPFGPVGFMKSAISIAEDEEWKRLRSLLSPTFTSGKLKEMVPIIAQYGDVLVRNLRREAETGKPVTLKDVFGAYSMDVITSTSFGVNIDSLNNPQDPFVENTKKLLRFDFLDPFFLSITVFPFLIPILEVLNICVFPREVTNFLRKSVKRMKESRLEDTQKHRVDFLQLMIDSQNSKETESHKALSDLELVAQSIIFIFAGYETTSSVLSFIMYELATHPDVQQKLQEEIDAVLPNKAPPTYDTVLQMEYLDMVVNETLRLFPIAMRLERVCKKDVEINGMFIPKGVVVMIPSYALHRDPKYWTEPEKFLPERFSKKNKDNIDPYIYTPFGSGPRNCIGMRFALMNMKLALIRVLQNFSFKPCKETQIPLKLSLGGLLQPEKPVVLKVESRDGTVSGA

Row | Compound | MIC [1] [µg/mL] | MIC [2] [µg/mL] | MIC [3] [µg/mL] | MIC [4] [µg/mL] | MIC [5] [µg/mL] | MBC [6] [µg/mL] | MBC [7] [µg/mL] | MBC [8] [µg/mL] | MBC [9] [µg/mL] | MBC [10] [µg/mL] | Ratio [11] | also measured
1 | C=C[C@]1(C)C[C@@H](OC(=O)CSc2ccccc2NC(=O)Cn2cc(CN3CCN(c4cccc([N+](=O)[O-])c4)CC3)nn2)[C@]2(C)[C@H](C)CC[C@]3(CCC(=O)[C@H]32)[C@@H](C)[C@@H]1O | 0.125 (≈ 0.154 µM) | 0.25 (≈ 0.307 µM) | 0.25 (≈ 0.307 µM) | 0.25 (≈ 0.307 µM) | > 32 | 0.25 (≈ 0.307 µM) | 0.25 (≈ 0.307 µM) | 0.5 (≈ 0.614 µM) | 0.5 (≈ 0.614 µM) | > 32 | 1 | Activity [12]: Active
2 | C=C[C@]1(C)C[C@@H](OC(=O)CSc2ccccc2NC(=O)Cn2cc(CN3CCN(c4ccc([N+](=O)[O-])cc4)CC3)nn2)[C@]2(C)[C@H](C)CC[C@]3(CCC(=O)[C@H]32)[C@@H](C)[C@@H]1O | 0.125 (≈ 0.154 µM) | 0.125 (≈ 0.154 µM) | 0.25 (≈ 0.307 µM) | 0.25 (≈ 0.307 µM) | > 32 | 0.25 (≈ 0.307 µM) | 0.125 (≈ 0.154 µM) | 0.5 (≈ 0.614 µM) | 0.25 (≈ 0.307 µM) | > 32 | 1 | Activity [12]: Active
3 | C=C[C@]1(C)C[C@@H](OC(=O)CSCCN(CC)CC)[C@]2(C)[C@H](C)CC[C@]3(CCC(=O)[C@H]32)[C@@H](C)[C@@H]1O [TIAMULIN] | 0.5 (≈ 1.01 µM) | 0.5 (≈ 1.01 µM) | 1 (≈ 2.03 µM) | 1 (≈ 2.03 µM) | – | 1 (≈ 2.03 µM) | 1 (≈ 2.03 µM) | 2 (≈ 4.05 µM) | 2 (≈ 4.05 µM) | – | – | PAE [13]: 1.65 h; PAE [14]: 2.04 h; Activity [15]: 0.77 log10CFU/g; survival at 30 mg/kg [16]: 20%
4 | CC[C@]1(C)C[C@@H](OC(=O)CSc2nnc(N)[nH]2)[C@]2(C)[C@H](C)CC[C@]3(CCC(=O)[C@H]32)[C@@H](C)[C@@H]1O [AZAMULIN] | – | – | – | – | – | – | – | – | – | – | – | IC50 [17]: 0.12 µM
5 | C=C[C@]1(C)C[C@@H](OC(=O)CSc2ccccc2NC(=O)Cn2cc(CN(C)C)nn2)[C@]2(C)[C@H](C)CC[C@]3(CCC(=O)[C@H]32)[C@@H](C)[C@@H]1O | 0.25 (≈ 0.384 µM) | 0.25 (≈ 0.384 µM) | 0.25 (≈ 0.384 µM) | 0.5 (≈ 0.767 µM) | > 32 | 0.5 (≈ 0.767 µM) | 0.25 (≈ 0.384 µM) | 0.5 (≈ 0.767 µM) | 0.5 (≈ 0.767 µM) | > 32 | 1 | Activity [18]: Active; Activity [19]: 99.9%; PAE [13]: 2.03 h; PAE [14]: 2.74 h; Activity [15]: 1.71 log10CFU/g; survival at 30 mg/kg [16]: 50%; Activity [20]: Non-Toxic; IC50 [21]: 6.15 µM
6 | C=C[C@]1(C)C[C@@H](OC(=O)CSc2ccccc2NC(=O)Cn2cc(CN3CCN(c4ccc(F)cc4)CC3)nn2)[C@]2(C)[C@H](C)CC[C@]3(CCC(=O)[C@H]32)[C@@H](C)[C@@H]1O | 1 (≈ 1.27 µM) | 0.5 (≈ 0.635 µM) | 0.5 (≈ 0.635 µM) | 1 (≈ 1.27 µM) | > 32 | 1 (≈ 1.27 µM) | 0.5 (≈ 0.635 µM) | 1 (≈ 1.27 µM) | 2 (≈ 2.54 µM) | > 32 | 1 | –
7 | C=C[C@]1(C)C[C@@H](OC(=O)CSc2ccccc2NC(=O)Cn2cc(CN3CCN(c4ccc(OC)cc4)CC3)nn2)[C@]2(C)[C@H](C)CC[C@]3(CCC(=O)[C@H]32)[C@@H](C)[C@@H]1O | 1 (≈ 1.25 µM) | 0.5 (≈ 0.626 µM) | 1 (≈ 1.25 µM) | 1 (≈ 1.25 µM) | > 32 | 1 (≈ 1.25 µM) | 0.5 (≈ 0.626 µM) | 1 (≈ 1.25 µM) | 2 (≈ 2.5 µM) | > 32 | 1 | –
8 | C=C[C@]1(C)C[C@@H](OC(=O)CSc2ccccc2NC(=O)Cn2cc(CN(CC)CC)nn2)[C@]2(C)[C@H](C)CC[C@]3(CCC(=O)[C@H]32)[C@@H](C)[C@@H]1O | 0.25 (≈ 0.368 µM) | 0.25 (≈ 0.368 µM) | 0.5 (≈ 0.735 µM) | 0.5 (≈ 0.735 µM) | > 32 | 0.5 (≈ 0.735 µM) | 0.25 (≈ 0.368 µM) | 1 (≈ 1.47 µM) | 0.5 (≈ 0.735 µM) | > 32 | 1 | Activity [18]: Active; Activity [19]: 99.9%; PAE [13]: 1.81 h; PAE [14]: 1.84 h
9 | C=C[C@]1(C)C[C@@H](OC(=O)CSc2ccccc2NC(=O)Cn2cc(CN3CCCC(CO)C3)nn2)[C@]2(C)[C@H](C)CC[C@]3(CCC(=O)[C@H]32)[C@@H](C)[C@@H]1O (stereo partly specified) | 0.5 (≈ 0.693 µM) | 0.5 (≈ 0.693 µM) | 0.5 (≈ 0.693 µM) | 0.5 (≈ 0.693 µM) | > 32 | 0.5 (≈ 0.693 µM) | 0.5 (≈ 0.693 µM) | 1 (≈ 1.39 µM) | 0.5 (≈ 0.693 µM) | > 32 | 1 | –
10 | C=C[C@]1(C)C[C@@H](OC(=O)CSc2ccccc2NC(=O)Cn2cc(CN3CCN(c4ccccc4)CC3)nn2)[C@]2(C)[C@H](C)CC[C@]3(CCC(=O)[C@H]32)[C@@H](C)[C@@H]1O | 0.5 (≈ 0.65 µM) | 0.5 (≈ 0.65 µM) | 0.5 (≈ 0.65 µM) | 1 (≈ 1.3 µM) | > 32 | 0.5 (≈ 0.65 µM) | 0.5 (≈ 0.65 µM) | 1 (≈ 1.3 µM) | 2 (≈ 2.6 µM) | > 32 | 1 | –
11 | C=C[C@]1(C)C[C@@H](OC(=O)CSc2ccccc2NC(=O)Cn2cc(CN3CCN(c4ccc(C)cc4)CC3)nn2)[C@]2(C)[C@H](C)CC[C@]3(CCC(=O)[C@H]32)[C@@H](C)[C@@H]1O | 1 (≈ 1.28 µM) | 0.5 (≈ 0.639 µM) | 1 (≈ 1.28 µM) | 1 (≈ 1.28 µM) | > 32 | 4 (≈ 5.11 µM) | 0.5 (≈ 0.639 µM) | 2 (≈ 2.55 µM) | 2 (≈ 2.55 µM) | > 32 | 1 | –
